The values below come from ChEMBL document CHEMBL1123548 (J Med Chem, 1986).

One test has as its target Adenosine receptor A2a (Cavia porcellus, UniProt P46616). Description: Compound was evaluated for its ability to antagonise cyclic [3H]AMP accumulation in [3H]adenine-labeled guinea pig cerebral cortical slices. In kind it is functional.
The species named for the next test is Cavia porcellus. Description: Selectivity was expressed as the ratio is Ki of adenosine A1 receptor to that of adenosine A2 receptor.
The target in another test is T1, Adenosine receptor A1 (Rattus norvegicus, UniProt P25099).
T1 sequence (P25099 whole entry): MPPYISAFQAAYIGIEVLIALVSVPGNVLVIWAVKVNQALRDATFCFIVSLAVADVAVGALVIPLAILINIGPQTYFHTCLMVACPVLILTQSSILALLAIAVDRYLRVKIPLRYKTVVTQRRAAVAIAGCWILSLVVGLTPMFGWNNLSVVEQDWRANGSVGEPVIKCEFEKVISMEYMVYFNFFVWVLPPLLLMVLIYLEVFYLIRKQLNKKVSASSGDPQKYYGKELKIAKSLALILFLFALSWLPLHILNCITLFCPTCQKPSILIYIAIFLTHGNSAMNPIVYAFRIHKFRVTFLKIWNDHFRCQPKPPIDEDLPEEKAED
As to the kind of experiment: Ability to inhibit binding of 1 nM [3H]cyclohexyladenosine to adenosine A1 receptor in rat cerebral cortical membranes. In kind it is cell membranes, Membrane. An outline of the steps: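 Displacement of 1 nM N6-[3H]cyclohexyladenosine from A1 sites in rat cerebral cortical membranes by a range of xanthine concentrations. Each point was run in triplicate in at least two separate experiments. IC50 was determined and converted to Ki. Values are mean ± SEM of two to five determinations.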

Test [1] concerns the target Adenosine receptor A1 (Rattus norvegicus) (UniProt P25099). Description: Inactive Selectivity was expressed as the ratio is Ki of A1-[…].

Chain of Adenosine receptor A2a (P46616 whole entry): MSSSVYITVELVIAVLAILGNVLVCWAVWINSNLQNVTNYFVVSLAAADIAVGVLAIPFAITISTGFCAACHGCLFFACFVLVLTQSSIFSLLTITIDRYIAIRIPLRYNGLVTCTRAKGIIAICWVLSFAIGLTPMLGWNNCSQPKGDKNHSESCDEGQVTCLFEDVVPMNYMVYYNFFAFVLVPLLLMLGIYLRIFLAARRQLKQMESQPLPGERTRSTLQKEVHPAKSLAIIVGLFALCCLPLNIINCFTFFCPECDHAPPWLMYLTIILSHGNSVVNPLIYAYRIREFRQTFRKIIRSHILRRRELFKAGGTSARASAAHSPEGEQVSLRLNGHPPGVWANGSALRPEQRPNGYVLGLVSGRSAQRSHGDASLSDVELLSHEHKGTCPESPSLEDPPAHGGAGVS

Turning to `CCn1c(=O)c2nc[nH]c2n(C)c1=O`, the Ki worked out at 5 µM at Adenosine receptor A2a and 15 µM on Adenosine receptor A1. The Selectivity ratio in the test filed under Cavia porcellus is 3.
For the molecule `CCCn1c(=O)c2c(ncn2C)n(C)c1=O`, the Ki at Adenosine receptor A2a turned out to be 5 µM; at Adenosine receptor A1 it was 38 µM. The Selectivity ratio in the test filed under Cavia porcellus was determined as 9.5.
Regarding `Cn1c(=O)n(CCO)c(=O)c2[nH]cnc21`, the figures for the Ki at Adenosine receptor A2a and at Adenosine receptor A1 were 50 µM and 85 µM, respectively. In addition, the Selectivity ratio in the test listed under Cavia porcellus is 1.7.
Consider `C#CCn1cnc2c1c(=O)n(CCC)c(=O)n2CCC`, for which the results for the Ki on Adenosine receptor A2a and at Adenosine receptor A1 were 0.4 µM and 0.6 µM, respectively. In the test filed under Cavia porcellus, the Selectivity ratio worked out at 1.5.
The like results for `CCCn1c(=O)n(C)c(=O)c2c1ncn2C` were, in that order, 9 µM, 24 µM and 2.7.
For the molecule `CCn1c(=O)c2nc[nH]c2n(CC)c1=O`, the results for the Ki on Adenosine receptor A2a and on Adenosine receptor A1 were 3 µM and 3.3 µM, respectively. Further, in the test filed under Cavia porcellus, the Selectivity ratio was found to be 1.1.
The corresponding values for `CC(C)n1c(=O)n(C)c(=O)c2[nH]cnc21` are 6 µM, 12 µM and 2.
The like results for `CC(C)Cn1c(=O)n(C)c(=O)c2c1ncn2Cc1ccccc1` were, in that order, 11 µM, 9 µM and 0.8.
The corresponding values for `Cn1c(=O)c2nc[nH]c2n(CCO)c1=O` are 80 µM, 60 µM and 0.8.
As to `C=CCn1c(=O)c2c(ncn2C)n(CC=C)c1=O`, the Ki on Adenosine receptor A2a was found to be 4 µM; on Adenosine receptor A1, 18 µM. Further, the Selectivity ratio in the test listed under Cavia porcellus is 4.5.
As for `CC(C)Cn1c(=O)n(C)c(=O)c2c1ncn2C`, the Ki amounted to 7 µM on Adenosine receptor A2a and 19 µM at Adenosine receptor A1. Also, in the test filed under Cavia porcellus, the Selectivity ratio is 2.7.
With `C#CCn1cnc2c1c(=O)n(C)c(=O)n2C`, the figures for the Ki on Adenosine receptor A2a and on Adenosine receptor A1 were 4.1 µM and 12 µM, respectively. In the test filed under Cavia porcellus, the Selectivity ratio was determined as 2.9.
The like results for `CCCn1c(=O)c2c(ncn2CCC)n(CCC)c1=O` were, in that order, 1.4 µM, 2.6 µM and 1.9.
For `CCCn1cnc2c1c(=O)n(C)c(=O)n2C`, the Ki at Adenosine receptor A2a turned out to be 11 µM; at Adenosine receptor A1, 21 µM. For the same molecule, the Selectivity ratio in test [1] was 1.9.
Turning to `C=CCn1cnc2c1c(=O)n(CCC)c(=O)n2CCC`, the Ki was 0.7 µM at Adenosine receptor A2a and 1.9 µM on Adenosine receptor A1. Further, the Selectivity ratio in the test filed under Cavia porcellus turned out to be 2.7.
On Adenosine receptor A2a, `C#CCn1c(=O)c2c(ncn2C)n(C)c1=O` yielded a Ki of 6 µM. Also, in the test filed under Cavia porcellus, the Selectivity ratio was 7.5.
For `Cn1c(=O)c2c(ncn2Cc2ccccc2)n(C)c1=O`, the Ki on Adenosine receptor A2a amounted to 14 µM; on Adenosine receptor A1, 6 µM. Besides, the Selectivity ratio in the test listed under Cavia porcellus stood at 0.4.
As to `C=CCn1c(=O)c2nc[nH]c2n(CC=C)c1=O`, in the test filed under Cavia porcellus, the Selectivity ratio was determined as 2. On Adenosine receptor A1, this molecule displayed a Ki of 10 µM.
Regarding `O=c1c2[nH]cnc2n(Cc2ccccc2)c(=O)n1Cc1ccccc1`, the Ki at Adenosine receptor A2a was found to be 14 µM; on Adenosine receptor A1 it was 2 µM. The Selectivity ratio in the test filed under Cavia porcellus was determined as 0.14.
For `C=CCn1cnc2c1c(=O)n(C)c(=O)n2CC(C)C`, the Ki worked out at 8.5 µM on Adenosine receptor A2a and 13 µM on Adenosine receptor A1. The Selectivity ratio in the test listed under Cavia porcellus came to 1.5.
For `Cn1c(=O)c2c(ncn2CCO)n(C)c1=O` [ETOFYLLINE], the figures for the Ki at Adenosine receptor A2a and at Adenosine receptor A1 were 135 µM and 105 µM, respectively. For the same molecule, the Selectivity ratio in the test listed under Cavia porcellus amounted to 0.8.
Turning to `CC(C)Cn1c(=O)c2nc[nH]c2n(CC(C)C)c1=O`, in the test listed under Cavia porcellus, the Selectivity ratio came out at 0.3. For the same molecule, affinity at Adenosine receptor A1 was put at a Ki of 0.5 µM.
In the case of `CC(C)Cn1c(=O)n(C)c(=O)c2nc[nH]c21`, the Selectivity ratio in the test listed under Cavia porcellus amounted to 0.9.
Regarding `C=CCn1cnc2c1c(=O)n(C)c(=O)n2C`, the Ki on Adenosine receptor A2a worked out at 10 µM; at Adenosine receptor A1, 33 µM. Further, in the test filed under Cavia porcellus, the Selectivity ratio stood at 3.3.
`CCCn1c(=O)c2c(ncn2C)n(CCC)c1=O`: the Ki was 1.2 µM on Adenosine receptor A2a and 7 µM on Adenosine receptor A1. For the same molecule, in the test listed under Cavia porcellus, the Selectivity ratio turned out to be 5.8.
The like results for `Cn1c(=O)c2c(ncn2CCCl)n(C)c1=O` [7-CHLOROETHYLTHEOPHYLLINE] were, in that order, 4.5 µM, 8 µM and 1.8.
The corresponding values for `CC(=O)OCCn1cnc2c1c(=O)n(C)c(=O)n2C` are 68 µM, 40 µM and 0.6.
The corresponding values for `C=CCn1c(=O)c2c(ncn2C)n(C)c1=O` are 6.5 µM, 47 µM and 7.2.
Take `CCCn1c(=O)c2nc[nH]c2n(CCC)c1=O`: the Selectivity ratio in the test filed under Cavia porcellus amounted to 0.3.
As for `CCCn1cnc2c1c(=O)n(C)c(=O)n2CC(C)C`, the Ki is 11 µM on Adenosine receptor A2a and 13 µM on Adenosine receptor A1. For the same molecule, the Selectivity ratio in the test listed under Cavia porcellus is 1.2.
In the case of `CCCn1c(=O)c2c(ncn2Cc2ccccc2)n(CCC)c1=O`, the Ki at Adenosine receptor A2a was determined as 1.5 µM; on Adenosine receptor A1, 1 µM. Moreover, the Selectivity ratio in the test listed under Cavia porcellus was found to be 0.7.
With `C#CCn1cnc2c1c(=O)n(C)c(=O)n2CC(C)C`, the Ki at Adenosine receptor A2a was determined as 2.8 µM; on Adenosine receptor A1, 3.1 µM. For the same molecule, the Selectivity ratio in the test listed under Cavia porcellus is 1.1.
